Reference: ChEMBL document CHEMBL2203235, “Optimization of a natural product-based class of γ-secretase modulators” (J Med Chem, 2012)

How the values were obtained:
[1] = test system: Liver microsomes; assay: (§1) Metabolic stability in human liver microsomes assessed as compound remaining at 1 uM at 60 mins by LC/MS/MS analysis in absence of NADPH; type: ADME, Microsome; settings: microsomes, 1 h, 1 µM
Method in brief: (§2)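 Human liver microsomes were run without NADPH as a qualitative read of susceptibility to enzymatic hydrolysis. The read-out was percent parent remaining at 60 min.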

[2] = test system: CHO-2B7; assay: Modulation of gamma secretase in CHO-2B7 cells assessed as reduction in amyloid beta 42 level at 20 uM after 5 hrs by MSD ELISA; type: cell-based; parameters: scale not given: the % may be the effect or the level left; settings: Cricetulus griseus
[3] = Modulation of gamma secretase in CHO-2B7 cells assessed as reduction in amyloid beta 42 level after 5 hrs by MSD ELISA; type: cell-based; settings: Cricetulus griseus, CHO-2B7, 5 h
[4] = test system: CHO-2B7; assay: Modulation of gamma secretase in CHO-2B7 cells assessed as reduction in amyloid beta 40 level at 20 uM after 5 hrs by MSD ELISA; type: cell-based; parameters: scale not given: the % may be the effect or the level left; settings: Cricetulus griseus
[5] = as §1; type: ADME, Microsome; settings: liver microsomes, read-out: Stability; method in brief: as §2
[6] = Drug uptake in CD1 mouse brain at 1 mg/kg, iv at 6 hrs
[7] = test system: Liver microsomes; assay: Metabolic stability in human liver microsomes at 1 uM after 60 mins by LC/MS/MS analysis; settings: 1 h
[8] = Ratio of drug uptake in brain to plasma in CD1 mouse at 1 mg/kg, iv at 6 hrs; settings: brain and plasma
[9] = Plasma concentration in CD1 mouse at 1 mg/kg, iv at 6 hrs
[10] = Modulation of gamma secretase in CHO-2B7 cells assessed as reduction in amyloid beta 40 level after 5 hrs by MSD ELISA; type: cell-based; settings: Cricetulus griseus, CHO-2B7, 5 h

`CC(C)[C@@H](OC(=O)N1CCC1)[C@H]1C[C@@H](C)[C@H]2[C@H](O1)[C@H](O)[C@@]1(C)[C@@H]3CC[C@H]4C(C)(C)[C@@H](OC(N)=O)CC[C@@]45C[C@@]35CC[C@]21C` gave a Stability [1] of 150%.

For `C[C@@H]1C[C@H]([C@H](O)C(C)(C)O)O[C@H]2[C@H]1[C@@]1(C)CC[C@@]34C[C@@]35CC[C@H](O[C@H]3CN(C(=O)C6(C)COC6)CCO3)C(C)(C)[C@@H]5CC[C@H]4[C@]1(C)[C@H]2O`, the Activity [2] was 50% and the IC50 [3] was 70 nM.

For `CC(C)[C@@H](OC(N)=O)[C@H]1C[C@@H](C)[C@H]2[C@H](O1)[C@H](O)[C@@]1(C)[C@@H]3CC[C@H]4C(C)(C)[C@@H](OC(=O)N5CCOCC5)CC[C@@]45C[C@@]35CC[C@]21C`, the Activity [4] was 32%, the Stability [1] was 130% and the IC50 [3] was 3400 nM.

`COC(=O)OC[C@H]1C[C@@H](C)[C@H]2[C@H](O1)[C@H](O)[C@@]1(C)[C@@H]3CC[C@H]4C(C)(C)[C@@H](O[C@H]5CN(C(=O)CC6CC6)CCO5)CC[C@@]45C[C@@]35CC[C@]21C` showed an Activity [4] of 46%, a remaining at 1 h, 1 µM [5] of 59% and an IC50 [3] of 330 nM.

With `CCO[C@@H]([C@H]1C[C@@H](C)[C@H]2[C@H](O1)[C@H](O)[C@@]1(C)[C@@H]3CC[C@H]4C(C)(C)[C@@H](OC(=O)N5CCN(C)CC5)CC[C@@]45C[C@@]35CC[C@]21C)C(C)(C)O` the concentration at 6 h [6] was 12 nM, the Stability [7] was “Stable” and the Kp at 6 h [8] was 0.13. It also gave a concentration at 6 h [9] of 95 nM, an IC50 [10] of 5000 nM and an IC50 [3] of 68 nM.

Molecule `CNC(=O)O[C@H](C(C)C)[C@H]1C[C@@H](C)[C@H]2[C@H](O1)[C@H](O)[C@@]1(C)[C@@H]3CC[C@H]4C(C)(C)[C@@H](OC(=O)N5CCOCC5)CC[C@@]45C[C@@]35CC[C@]21C` has an Activity [4] of 17%, a Stability [1] of 139% and an IC50 [3] of 4600 nM.

`CNC(=O)O[C@@H]([C@H]1C[C@@H](C)[C@H]2[C@H](O1)[C@H](O)[C@@]1(C)[C@@H]3CC[C@H]4C(C)(C)[C@@H](O)CC[C@@]45C[C@@]35CC[C@]21C)C(C)(C)O` showed a remaining at 1 h, 1 µM [5] of 96% and an Activity [2] of 27%.

With `CC(C)[C@@H](OC(=O)N(C)C)[C@H]1C[C@@H](C)[C@H]2[C@H](O1)[C@H](O)[C@@]1(C)[C@@H]3CC[C@H]4C(C)(C)[C@@H](OC(N)=O)CC[C@@]45C[C@@]35CC[C@]21C` the Stability [1] was 131%, the IC50 [10] was 19000 nM and the IC50 [3] was 920 nM.

In the case of `CCO[C@@H]([C@H]1C[C@@H](C)[C@H]2[C@H](O1)[C@H](O)[C@@]1(C)[C@@H]3CC[C@H]4C(C)(C)[C@@H](O[C@H]5CN(C)CCO5)CC[C@@]45C[C@@]35CC[C@]21C)C(C)(C)O`, the concentration at 6 h [6] is reported as 16 nM, the Stability [7] is reported as “Stable” and the Kp at 6 h [8] is reported as 0.76. For the same molecule, the concentration at 6 h [9] was 21 nM, the IC50 [10] was 4500 nM and the IC50 [3] was 250 nM.

In the case of `CC(C)[C@@H](OC(=O)N1CCC1)[C@H]1C[C@@H](C)[C@H]2[C@H](O1)[C@H](O)[C@@]1(C)[C@@H]3CC[C@H]4C(C)(C)[C@@H](OC(=O)N5CCN(C)CC5)CC[C@@]45C[C@@]35CC[C@]21C`, the concentration at 6 h [6] is reported as 14 nM, the Stability [7] is reported as “Stable” and the Kp at 6 h [8] is reported as 0.03. It also gave a concentration at 6 h [9] of 450 nM, an IC50 [10] of 8200 nM and an IC50 [3] of 170 nM.

In the case of `CC(C)[C@@H](OC(=O)N1CCC1)[C@H]1C[C@@H](C)[C@H]2[C@H](O1)[C@H](O)[C@@]1(C)[C@@H]3CC[C@H]4C(C)(C)[C@@H](OC(=O)NC5CNC5)CC[C@@]45C[C@@]35CC[C@]21C`, the Stability [7] is reported as “Stable”, the Stability [1] is reported as 127% and the IC50 [10] is reported as 2600 nM. The IC50 [3] was 100 nM.

For `CC(C)[C@@H](OC(N)=O)[C@H]1C[C@@H](C)[C@H]2[C@H](O1)[C@H](O)[C@@]1(C)[C@@H]3CC[C@H]4C(C)(C)[C@@H](OC(=O)N5CCC5)CC[C@@]45C[C@@]35CC[C@]21C`, the Activity [4] was 15%, the remaining at 1 h, 1 µM [5] was 106% and the Activity [2] was 40%.

In the case of `CC(=O)OC[C@H]1C[C@@H](C)[C@H]2[C@H](O1)[C@H](O)[C@@]1(C)[C@@H]3CC[C@H]4C(C)(C)[C@@H](O[C@H]5CN(C6COC6)CCO5)CC[C@@]45C[C@@]35CC[C@]21C`, the Activity [4] is reported as 0%, the remaining at 1 h, 1 µM [5] is reported as 0% and the Activity [2] is reported as 0%.

Molecule `CC(=O)O[C@@H]([C@H]1C[C@@H](C)[C@H]2[C@H](O1)[C@H](O)[C@@]1(C)[C@@H]3CC[C@H]4C(C)(C)[C@@H](O[C@H]5CN(C(=O)CC6CC6)CCO5)CC[C@@]45C[C@@]35CC[C@]21C)C(C)(C)O` has an Activity [4] of 38%, a remaining at 1 h, 1 µM [5] of 2% and an IC50 [3] of 130 nM.

`C[C@@H]1C[C@H]([C@H](OC(=O)N(C)C)C(C)(C)O)O[C@H]2[C@H]1[C@@]1(C)CC[C@@]34C[C@@]35CC[C@H](O)C(C)(C)[C@@H]5CC[C@H]4[C@]1(C)[C@H]2O` showed a remaining at 1 h, 1 µM [5] of 115% and an Activity [2] of 53%.

Molecule `C[C@@H]1C[C@H](COC(=O)N(C)C)O[C@H]2[C@H]1[C@@]1(C)CC[C@@]34C[C@@]35CC[C@H](O[C@H]3CN(C(=O)CC6CC6)CCO3)C(C)(C)[C@@H]5CC[C@H]4[C@]1(C)[C@H]2O` has an Activity [4] of 63%, a remaining at 1 h, 1 µM [5] of 81% and an IC50 [3] of 1200 nM.

In the case of `CC(C)[C@@H](OC(=O)N(C)C)[C@H]1C[C@@H](C)[C@H]2[C@H](O1)[C@H](O)[C@@]1(C)[C@@H]3CC[C@H]4C(C)(C)[C@@H](OC(=O)N5CCC5)CC[C@@]45C[C@@]35CC[C@]21C`, the Activity [4] is reported as 0%, the Stability [1] is reported as 127% and the Activity [2] is reported as 0%.

For `CCO[C@@H]([C@H]1C[C@@H](C)[C@H]2[C@H](O1)[C@H](O)[C@@]1(C)[C@@H]3CC[C@H]4C(C)(C)[C@@H](OC(=O)NC)CC[C@@]45C[C@@]35CC[C@]21C)C(C)(C)O`, the Activity [4] was 47%, the Stability [7] was “Stable” and the IC50 [3] was 360 nM.

In the case of `CC(C)[C@@H](OC(=O)N1CCC1)[C@H]1C[C@@H](C)[C@H]2[C@H](O1)[C@H](O)[C@@]1(C)[C@@H]3CC[C@H]4C(C)(C)[C@@H](O[C@H]5CN(CC(=O)O)CCO5)CC[C@@]45C[C@@]35CC[C@]21C`, the Activity [4] is reported as 41%, the Stability [7] is reported as “Stable” and the IC50 [3] is reported as 700 nM.

Work on `CNC(=O)O[C@H](C(C)C)[C@H]1C[C@@H](C)[C@H]2[C@H](O1)[C@H](O)[C@@]1(C)[C@@H]3CC[C@H]4C(C)(C)[C@@H](OC(N)=O)CC[C@@]45C[C@@]35CC[C@]21C` yielded an Activity [4] of 40%, a remaining at 1 h, 1 µM [5] of 117% and an IC50 [3] of 950 nM.

With `C[C@@H]1C[C@H]([C@H](O)C(C)(C)O)O[C@H]2[C@H]1[C@@]1(C)CC[C@@]34C[C@@]35CC[C@H](O[C@H]3CN(C(=O)c6nccn6C)CCO3)C(C)(C)[C@@H]5CC[C@H]4[C@]1(C)[C@H]2O` the Activity [2] was 5% and the IC50 [3] was 130 nM.

Work on `CC(C)[C@@H](OC(=O)N(C)C)[C@H]1C[C@@H](C)[C@H]2[C@H](O1)[C@H](O)[C@@]1(C)[C@@H]3CC[C@H]4C(C)(C)[C@@H](OC(=O)N5CCOCC5)CC[C@@]45C[C@@]35CC[C@]21C` yielded an Activity [4] of 17%, a remaining at 1 h, 1 µM [5] of 118% and an IC50 [3] of 7400 nM.

`CNC(=O)O[C@H](C(C)C)[C@H]1C[C@@H](C)[C@H]2[C@H](O1)[C@H](O)[C@@]1(C)[C@@H]3CC[C@H]4C(C)(C)[C@@H](OC(=O)N5CCC5)CC[C@@]45C[C@@]35CC[C@]21C` gave an Activity [4] of 47%, a Stability [1] of 152% and an IC50 [3] of 17000 nM.

Molecule `C[C@@H]1C[C@H]([C@H](O)C(C)(C)O)O[C@H]2[C@H]1[C@@]1(C)CC[C@@]34C[C@@]35CC[C@H](O[C@H]3CN(CC(N)=O)CCO3)C(C)(C)[C@@H]5CC[C@H]4[C@]1(C)[C@H]2O` has an Activity [2] of 0% and an IC50 [3] of 60 nM.

For `CCO[C@@H]([C@H]1C[C@@H](C)[C@H]2[C@H](O1)[C@H](O)[C@@]1(C)[C@@H]3CC[C@H]4C(C)(C)[C@@H](OC(=O)N5CCN(CCOC)CC5)CC[C@@]45C[C@@]35CC[C@]21C)C(C)(C)O`, the concentration at 6 h [6] was 8 nM, the Activity [4] was 51% and the Stability [7] was “Stable”. The Kp at 6 h [8] was 0.03, the concentration at 6 h [9] was 261 nM and the IC50 [3] was 320 nM.

In the case of `CCO[C@@H]([C@H]1C[C@@H](C)[C@H]2[C@H](O1)[C@H](O)[C@@]1(C)[C@@H]3CC[C@H]4C(C)(C)[C@@H](OC(=O)N(C)C5CN(C)C5)CC[C@@]45C[C@@]35CC[C@]21C)C(C)(C)O`, the concentration at 6 h [6] is reported as 56 nM, the Stability [7] is reported as “Stable” and the Kp at 6 h [8] is reported as 0.1. It also gave a concentration at 6 h [9] of 566 nM, an IC50 [10] of 4300 nM and an IC50 [3] of 61 nM.

In the case of `CC(C)[C@@H](OC(=O)N1CCC1)[C@H]1C[C@@H](C)[C@H]2[C@H](O1)[C@H](O)[C@@]1(C)[C@@H]3CC[C@H]4C(C)(C)[C@@H](OC(=O)N5CCC5)CC[C@@]45C[C@@]35CC[C@]21C`, the Stability [7] is reported as “Stable”, the Stability [1] is reported as 158% and the IC50 [10] is reported as 10000 nM. The IC50 [3] was 470 nM.

With `CC(C)[C@@H](OC(N)=O)[C@H]1C[C@@H](C)[C@H]2[C@H](O1)[C@H](O)[C@@]1(C)[C@@H]3CC[C@H]4C(C)(C)[C@@H](OC(=O)NC5CNC5)CC[C@@]45C[C@@]35CC[C@]21C` the Stability [1] was 121%, the IC50 [10] was 4000 nM and the IC50 [3] was 160 nM.
